Screening data: PubChem, several laboratories
A selection: hits, their analogues and other compounds. The true share with any hit is near 2.7%.
ARFGAP1 inhibitor = inhibitors of rat ARFGAP1 GAP activity, primary screen, biochemical, fluorescence polarization, GDP tracer; ADP-ribosylation factor GTPase-activating protein 1 (Rattus norvegicus), Q62848; AID 651572, 2012; 360,000 compounds, 0.26% hits; inhibition, % at 16.5 µM; Arfgap1-stimulated ARF1 GTP hydrolysis, GDP FP detection;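 active means inhibition above a per-plate limit, mean inhibition of low control wells plus 3 SD, cut at about 25% in these data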;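 further: 0% = DMSO wells with enzyme and 100% = wells lacking Arfgap1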
Target sequence (Q62848 1-136 limits assumed): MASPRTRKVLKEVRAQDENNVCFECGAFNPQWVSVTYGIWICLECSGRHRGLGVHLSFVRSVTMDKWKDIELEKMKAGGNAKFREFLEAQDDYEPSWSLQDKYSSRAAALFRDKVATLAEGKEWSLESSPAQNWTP
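Material: rat Arfgap1 GAP domain (His6, aa 1-136), purified enzyme. Also added: human ARF1(Δ1-17)-GTP substrate. Compound dosing: 16.5 µM single point, 1.26% DMSO. Timing: enzyme reaction 120 min at 25 °C after 20 min preincubation. Signal: GDP detection by fluorescence polarization. Read-out basis: percent inhibition of GAP-stimulated GDP formation, scaled between DMSO and no-Arfgap1 medians.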
MsrA act = bovine MsrA enzyme activators, primary screen, biochemical, absorbance, HTS. purified bovine MsrA, absorbance read-out. 360,000 compounds, 0.3% hits. Methionine sulfoxide reductase A (Bos taurus). activation, % at 10.6 µM; in the data active means activation above about 7.5%;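 further: 0% = vehicle and 100% = reference activator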
HGIII-sPLA2 inh = human group III sPLA2 inhibitors, primary screen, biochemical, QFRET, BODIPY PC-A2 liposome substrate. QFRET BODIPY PC-A2 liposome hydrolysis, fluorescence. inhibition, % at 12.2 µM. 370,000 compounds, 0.56% hits. AID 743126, 2013;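 active means inhibition above mean plus 3 SD of compounds lying within the high and low control bounds, cut at about 19% in these data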;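 further: 0% = median of test compound wells and 100% = no enzyme DMSO wells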
Target sequence (Q9NZ20 whole entry, looked up): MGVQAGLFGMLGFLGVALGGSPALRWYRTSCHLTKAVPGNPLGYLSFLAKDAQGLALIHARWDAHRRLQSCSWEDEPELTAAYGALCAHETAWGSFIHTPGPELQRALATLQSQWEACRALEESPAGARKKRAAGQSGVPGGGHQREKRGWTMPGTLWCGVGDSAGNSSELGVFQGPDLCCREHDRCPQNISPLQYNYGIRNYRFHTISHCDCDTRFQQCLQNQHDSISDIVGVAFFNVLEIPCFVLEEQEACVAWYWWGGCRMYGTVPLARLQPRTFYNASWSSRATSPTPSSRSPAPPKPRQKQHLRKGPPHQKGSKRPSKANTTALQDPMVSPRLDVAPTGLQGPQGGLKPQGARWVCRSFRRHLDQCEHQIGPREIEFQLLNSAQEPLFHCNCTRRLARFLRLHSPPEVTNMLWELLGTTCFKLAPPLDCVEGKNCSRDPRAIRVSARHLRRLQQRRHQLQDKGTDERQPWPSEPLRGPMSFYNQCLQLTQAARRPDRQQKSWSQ
ASAP1 GAP inh = inhibitors of human ASAP1 ArfGAP activity, primary screen, biochemical, fluorescence polarization. AID 624377, 2012. 360,000 compounds, 0.19% hits. ASAP1-stimulated ARF1 GTP hydrolysis, GDP FP detection. inhibition, % at 16.5 µM. Arf-GAP with SH3 domain, ANK repeat and PH domain-containing protein 1 (Homo sapiens), …; in the data active means inhibition above about 25%;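 further: 0% = vehicle with enzyme and substrate and 100% = no enzyme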
MsrA inh = bovine MsrA enzyme inhibitors, primary screen, biochemical, absorbance, HTS | purified bovine MsrA, absorbance read-out | inhibition, % at 15.5 µM | 360,000 compounds, 0.75% hits | Methionine sulfoxide reductase A (Bos taurus); in the data active means inhibition above about 4.5%;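 further: 0% = vehicle wells with enzyme and 100% = reference inhibitor wells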
Rev-erbA mod = modulators of Rev-erb alpha DNA binding, primary screen, biochemical, FITC-DNA, fluorescence polarization, uHTS. Nuclear receptor subfamily 1 group D member 1 (Homo sapiens), P20393. Rev-erbα–FITC-DNA binding, 90 min. activity, % at 10 µM. 370,000 compounds, 0.79% hits. AID 1259318, 2017;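 active means activity above about 14%, limit read from the data; passing the limit was not always enough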;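 further: 0% = DMSO wells with 35 nM protein and 100% = DMSO wells with 750 nM protein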
NR1D1 mod conf = modulators of Rev-erb alpha DNA binding, confirmation, biochemical, FITC-DNA, fluorescence polarization, single point; activation, % at 25 µM; 3,000 compounds, 61% hits; shares compounds with Rev-erbA mod; 90 min;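 active means activation at or above a set limit, or at least 3 SD above the negative control mean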;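 further: 0% = 35 nM protein with DMSO and 100% = 750 nM protein high control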
RORg counter = modulation of RORgamma DNA binding, dose response, counter-screen for Rev-erb alpha modulator project, biochemical, fluorescence polarization, FITC-DNA; shares compounds with Rev-erbA mod; purified RORgamma protein-FITC-DNA binding; IC50, µM; 910 compounds, 8% hits;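 active means Compounds whose fitted half-maximal concentration for disrupting protein-DNA binding is below 10 micromolar; the record names Rev-erb in its text, so the target is in doubt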
The depositor's hits bear a star; i = inactive; x = not tested or not shown.

SMILES	ARFGAP1 inhibitor	MsrA act	HGIII-sPLA2 inh	ASAP1 GAP inh	MsrA inh	Rev-erbA mod	NR1D1 mod conf	others
C=CCN1C[C@@H](COCc2ccccc2)Oc2cc(F)ccc2S1(=O)=O	x	x	1	x	x	-1	x
Brc1cccc(-c2nc3cccnc3nc2-c2cccc(Br)c2)c1	-6	-5	-5	-8	0	14*	6
O=C(C(=O)N1CCC(CNS(=O)(=O)c2ccccc2OC(F)(F)F)CC1)c1cccs1	2	x	1	2	0	2	x
CCCC[C@H](CCCc1ccc(F)cc1)CCC(=O)N(c1ccccc1)c1ccccc1	x	x	0	x	x	-2	x
Cc1nc2sc(C(c3ccc(C(C)C)cc3)N3CCN(CCO)CC3)c(O)n2n1 (stereo not drawn)	2	-4	-6	-4	-1	0	x
Cc1cc2cc(C#N)c(SCC(=O)Nc3nonc3C)nc2cc1C	0	-12	7	4	1	20*	33*	RORg counter=i
COc1ccc(-c2cc(C(F)(F)F)n3ncc(C(=O)NCC4CCCO4)c3n2)cc1OC (stereo not drawn)	6	-10	7	-6	0	28*	31*
COc1cc(SC)ccc1C(=O)Nc1ccc(S(=O)(=O)N2CCCC2)cc1	-3	-1	7	7	1	57*	30*
Cc1c(C)c2ccc(OCC(=O)Nc3ccc(S(N)(=O)=O)cc3)c(C)c2oc1=O	-1	-8	1	-6	0	25*	11
COc1ccc(N=Nc2cc(C)ccc2O)cc1	5	-6	11	1	1	5	x
CC(=O)Oc1ccc2oc(/C=C/N(C)C)c([N+](=O)[O-])c2c1	6	0	2	7	4	25*	43*	RORg counter=>40
CCOc1ccc(C(=O)N(CN2CCCC2=O)c2ccccc2)cc1	-4	-3	-5	-3	1	2	x
O=c1oc(C2(O)CCCCC2)cc2ccc(-c3ccc4[nH]ccc4c3)cc12	13	-14	-12	2	1	22*	11
O=[N+]([O-])c1cccc(-c2nc(-c3cccs3)c(-c3cccs3)[nH]2)c1	-1	-13	5	-3	1	29*	25*
CCCCCCCCN1CCS(=O)(=O)N(Cc2ccc(OC)cc2)C(C(=O)OC)C1 (stereo not drawn)	x	x	-5	x	x	2	x
Cc1ccc(Oc2nccc(-c3ccc(Cl)cc3)n2)cc1	-4	0	-3	-5	0	47*	46*	RORg counter=>40
COc1cc(NC(=O)c2cc(S(=O)(=O)N3CCCCC3)ccc2N2CCOCC2)cc(OC)c1	5	-3	-9	-10	-2	22*	-6
Cc1ccccc1C(=O)N1CCC(Oc2cccnc2)CC1	x	x	-1	x	x	2	x
CCOC(=O)/C(C#N)=C\c1ccc(CC)s1	-2	-2	8	-6	3	6	x
N#CCC[C@H]1CC[C@]2(CCCN(Cc3ccc(Br)cc3)C2)O1	x	x	0	x	x	0	x
CC(=O)c1cnc2cc(-c3ccc(Cl)cc3)nn2c1C	4	-1	-1	11	-1	28*	10
Cc1cccc(Nc2nn3c(=O)c4ccccc4nc3s2)c1	7	-2	2	-3	1	299*	289*	RORg counter=i
O=C1c2ccccc2C(=O)N1Cc1ccco1	-7	-4	-5	10	-2	1	x
COc1ccc(-c2csc(NC(=O)c3ccc(N4C(=O)CCC4=O)cc3)n2)cc1	1	-5	-2	-4	0	27*	18
c1cnc2nc3c4ccccc4c4ccccc4c3nc2c1	-5	-11	-13	15	0	5	x
SMILES	ARFGAP1 inhibitor	MsrA act	HGIII-sPLA2 inh	ASAP1 GAP inh	MsrA inh	Rev-erbA mod	NR1D1 mod conf	others
COC(=O)c1[nH]c2ccccc2c1NC(=O)Oc1ccccc1	7	-4	-1	5	0	6	x
CCOc1ccc(S(=O)(=O)N(C)c2ccc(OCC(=O)Nc3nc(-c4cc(OC)ccc4OC)cs3)cc2)cc1	4	-10	8	-2	2	25*	30*
CCN1CCC[C@H]1CNCCCn1cnc2c(SC)ncnc21	1	0	3	7	0	-5	x
Cc1ccccc1OCC(=O)Nc1ccccc1N1CCCCC1	-4	0	1	2	0	17*	17
CCc1ccc2[nH]c3nc(C)cc(C)c3c(=O)c2c1	6	-5	8	-4	2	30*	25*
COC(=O)[C@]1(Cc2ccccc2)N[C@H](c2ccc(-c3cc(C(C)=O)cs3)cc2)[C@@H]2C(=O)N(C)C(=O)[C@@H]21	-5	-11	-2	4	2	23*	12
COc1ccccc1NC(=O)OC1CCC12CCCCC2 (stereo not drawn)	x	x	9	x	x	-6	x
COc1cccc(C(=O)Nc2nnc(-c3ccc(OC)cc3OC)s2)c1	2	0	1	-3	-1	32*	15
COC(=O)c1ccc(CCc2cc(O)ccc2O)cc1	x	-5	x	x	x	x	x
CC(=O)Nc1cccc(-c2cc(NC(C)=O)c3ncc(-c4cccc(C(C)=O)c4)n3c2)c1	8	-2	-11	6	1	0	x
COc1cc(/C=C/C(=O)OCC(=O)c2ccc(S(=O)(=O)N3CCCCC3)cc2)cc(OC)c1OC	-2	-1	2	-17	-2	18*	5
CCOC(=O)/C(=C/C=C1\Sc2cc(C)c(C)cc2N1CC)C(C)=O	-5	-1	-20	-2	0	32*	5
Clc1cccc(N2CCN(CCCN3CCN(c4ccccc4)CC3)CC2)c1	2	-2	-4	-5	0	0	x
Cc1cc(Br)cn2c(Cc3cccc(F)c3)c(-c3cccc(Cl)c3)nc12	-1	x	-11	7	0	19*	8
COC(=O)c1cccc(Cn2ccc3ccc(-c4ccc5ccn(C(=O)c6ccccc6OC)c5c4)cc32)c1	x	x	2	x	x	34*	58*	RORg counter=i
